We go through 5 compounds from ChEMBL document CHEMBL4706750, “Design and Catalyzed Activation of Mycophenolic Acid Prodrugs” (ACS Med Chem Lett, 2021).

Activity calls are given as the source filed them. The calls are words filed in the database; no cut-off is given here.

For data set [1], the target named is Inosine-5'-monophosphate dehydrogenase 2 (Homo sapiens) (UniProt P12268). The data set is described as follows: Inhibition of IMPDH2 (unknown origin) assessed by conversion of NAD+ to NADH preincubated for 30 mins followed by addition of inosine-5'- monophosphate substrate and NAD at 10 uM measured by plate reader method. Put shortly:
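IMPDH2 enzyme exposed to test compounds, then stimulated with inosine-5′-monophosphate and NAD+. NADH formation followed by absorbance at 340 nm. Single test concentration of 10 μM.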

Data set [2] can be described thus: Toxicity in mouse MIN6 cells assessed by dehydrogenase activity measured after 48 hrs by CCK-8 assay. Format: cell-based. Put shortly: (§1)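 Cells cultured with compound for 48 h, then dehydrogenase activity read by colorimetric CCK-8 assay. EC50 derived from the concentration series. Cells were primary human hepatocytes or the MIN6 pancreatic β-cell line, as the line states.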
(In general: Formazan colour is commonly taken as a measure of viable cells.)

A short description of data set [3]: Toxicity in human hepatocytes assessed by dehydrogenase activity measured after 48 hrs by CCK-8 assay. It is filed as cell-based, Hepatocyte. Put shortly: as §1
A short description of data set [4]: Stability of compound in PBS at pH 7.4 and 37 degree C measured by HPLC method. It is filed as physicochemical. The note with it: buffer. The essentials: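 Compound incubated at 37 °C in PBS (pH 7.4, 5% DMSO) with no catalyst. Remaining compound followed over time.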
Data set [5] is described as follows: Prodrug conversion in PBS buffer assessed as mycophenolic acid formation in presence of nitroreductase and NADH. Format: ADME. The essentials:
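Prodrug incubated at 37 °C in PBS (pH 7.4, 5% DMSO) with nitroreductase conjugated to 30 μm amino-terminated polystyrene beads by reductive amination, plus NADH. Release of mycophenolic acid followed over time.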

Chain of Inosine-5'-monophosphate dehydrogenase 2 (Homo sapiens) (P12268 2-514 limits assumed): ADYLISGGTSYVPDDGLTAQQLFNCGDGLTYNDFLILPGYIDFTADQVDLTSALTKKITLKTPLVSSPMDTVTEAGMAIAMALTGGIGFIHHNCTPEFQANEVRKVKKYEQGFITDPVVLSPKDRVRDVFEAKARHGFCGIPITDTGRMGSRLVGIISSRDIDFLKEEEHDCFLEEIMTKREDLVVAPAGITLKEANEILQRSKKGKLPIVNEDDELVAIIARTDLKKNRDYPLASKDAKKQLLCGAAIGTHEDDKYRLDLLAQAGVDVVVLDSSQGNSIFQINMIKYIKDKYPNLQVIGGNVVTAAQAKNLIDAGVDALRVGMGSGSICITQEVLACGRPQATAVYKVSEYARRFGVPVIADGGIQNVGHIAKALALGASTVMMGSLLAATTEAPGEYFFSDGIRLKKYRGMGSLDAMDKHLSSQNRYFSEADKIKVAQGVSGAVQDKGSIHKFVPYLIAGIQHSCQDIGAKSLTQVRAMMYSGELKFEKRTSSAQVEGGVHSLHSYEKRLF

Consider `COc1c(C)c2c(c(O)c1C/C=C(\C)CCC(=O)O)C(=O)OC2` [MYCOPHENOLIC ACID], for which, in data set [1], the inhibition result is “Active”. Further, the EC50 (usually the concentration needed to bring the measured effect to its halfway point) at 48 h in data set [2] is 0.6 µM; in data set [3], 5.9 µM.
On to `C#CCOc1c(C/C=C(\C)CCC(=O)O)c(OC)c(C)c2c1C(=O)OC2`, for which the inhibition entry in data set [1] is “inactive”. For the same compound, the EC50 at 48 h in data set [3] is 20.1 µM. In addition, the Stabilty result in data set [4] is reported as “Stable”.
As for `COc1c(C)c2c(c(OCc3ccc([N+](=O)[O-])cc3)c1C/C=C(\C)CCC(=O)O)C(=O)OC2`, in data set [1], the inhibition result is “inactive”. In addition, the EC50 at 48 h came to 24 µM in data set [2] and 14.4 µM in data set [3]. The Stabilty result in data set [4] is listed as “Stable”. For the same compound, in data set [5], the Drug metabolism result is on record as “Metabolite_Detected”.
With `COc1c(C)c2c(c(OCc3ccc([N+](=O)[O-])cc3)c1C/C=C(\C)CCC(=O)OCc1ccc([N+](=O)[O-])cc1)C(=O)OC2`, the inhibition result in data set [1] is “inactive”. The same compound came in with an EC50 at 48 h in data set [3] of 8.3 µM.
The like results for `C#CCOC(=O)CC/C(C)=C/Cc1c(OC)c(C)c2c(c1OCC#C)C(=O)OC2` were, in that order, “inactive” and 6.7 µM.
